Results published in the EternaBench riboswitch data.

Tested on: MS2 coat protein
Assay: apparent Kd, MS2 coat protein; higher = weaker binding; RNA-MaP array; FMN 200 µM where present
Method in brief: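 On Illumina sequencing-chip clusters, designs were transcribed by stalled E. coli RNA polymerase and titrated with SNAP-549-labelled MS2 coat protein (0.7 or 1.5 nM, doubling to 3 µM), without and then with constant ligand, in 100 mM Tris-HCl pH 7.5, 80 mM KCl, 4 mM MgCl2, BSA, DTT, yeast tRNA and Tween-20. Apparent Kd is the median of filtered per-cluster curve fits to green signal normalised to red-channel RNA signal and control-cluster median Fmax.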

[1] = designed as: ON switch for flavin mononucleotide, no ligand
[2] = ligand present: flavin mononucleotide, designed as: ON switch for flavin mononucleotide
[3] = designed as: OFF switch for flavin mononucleotide, no ligand
[4] = ligand present: flavin mononucleotide, designed as: OFF switch for flavin mononucleotide

Row | Sequence | apparent Kd [1] [nM] | apparent Kd [2] [nM] | apparent Kd [3] [nM] | apparent Kd [4] [nM]
1 | UGGUACUAGGGAGGAUAUGGGAAGAUACAUGAGGAUCACCCAUGUUUAAGAAUGUCGAGAGGCAACUAGAAGGCCCUAGUACCU | 504 | 19.4 | – | –
2 | UGGUACAUGGGAGGAUAUCCUCAAACAUGAGGAUCACCCAUGUAAAAUUAUAAGCCGAAAGGCAUGGAGAAGGCCCAUGUACCU | 119 | 17 | – | –
3 | UCAUUAUAAAUCCAUCAUAACUACAUGAGGAUCACCCAUGUGCAGGAUAUCGAUUAUUUAACUAACGAGAAGGGCAUUUACAGA | – | – | 50.1 | 169
4 | AAUUGGAUCCAGAAGGCAUGGACGACCCGUCACAUUAACAUGAGGAUCACCCAUGUCAAAAUACAUGAGGAUAUGGAUCCUAAA | 905 | 37.9 | – | –
5 | GAAUAAUUGAUCCAUUUUUAAAACAUGAGGAUCACCCAUGUGCAGGAUAUCGUGUGAGUUAAAUACGAGAAGGGCAAGAACUGU | – | – | 201 | 214
6 | GUGCUUUGGGAGAAGGCCGUAUGCAAAGCAUACGGAGGAUAUUCAUACCGGAAACGGACAUGAGGAUCACCCAUGUGGCACAAA | – | 44.6 | – | –
7 | GCGCAGCUGGGUGAGGAUAUCGGUGGUAAAACAUGAGGAUCACCCAUGUCCGGAGCUCGGACUUCCGAGAAGGCACCCGGCUGCA | 39 | 9.8 | – | –
8 | UUCAGCUCGUGAGGAUAUACAUGUGCUGGAAACAGCACUAUUAAAUUCACAUGAGGAUCACCCAUGUAGAAGGCACGAGCUGAG | – | – | 15.4 | 18.7
9 | AUGUACCUAGGAUAUACAUGAGGAUCACCCAUGUUCCGGGUGCAAUCAAGUUAAUAUUGUAGAAGGAGGUGAAA | – | – | 17 | 31.8
10 | AUUUCAAUUGUUUACAUGAGGAUCACCCAUGUCAUAAGUCAUGAGGAUAUGGUAUUGUAGUUAUUCCAGAAGGCAUAUAGCUUA | 38.5 | 14.4 | – | –
11 | UUAUUGUGAGGAUAUCAGGUGUGCUAGCGUACUGGUACAUCUGAGAAGGCACAUGAGGAUCACCCAUGUUUCUU | – | – | 23.4 | 66.9
12 | AUGUGGUGCGUAGGAUAUCAUUGAGGAAAACCCUGAGAAGGACGUGAGGACAUGAGGAUCACCCAUGUGGAUCACCCAUGUCAU | – | – | 237 | 237
13 | UCUGCAUAGUCAGGAUAUGCAAAGUAAGCUAUGGAAACAUAGCUUACAACAUGAGGAUCACCCAUGUAGAAGGGACUGUGCAGA | – | – | 14.1 | 13
14 | UCAAUUUUGCGAGGAUAUCGACCAUUCCUCUUUACAUGAGGAUCACCCAUGUACUUAUUCUACAACGAGAAGGCGCUCAUAGUU | – | – | 37.5 | 43
15 | GACAUACAUGAGGAUCACCCAUGUUCAGACGAACAAGGAUAUGUGUGGAAACCAUACUAUACAGAAGGUGUCUGUC | 78.4 | 36 | – | –
16 | AAAAAACAUGAGGAUCACCCAUGUGAGGAUAUCCGAAAAAAAAAAAAAAAAAAAAAAAGGAGAAGGCGCAGCAA | – | – | 242 | 206
17 | AGAUAACAUGUAGGAUAUCGAGGCCUGAGGCCUCGAGAAGGACAUGAGGAUCACCCAUGUUUGCCGAGCAUGGAAUCACGCACU | – | – | 18.4 | 54.6
18 | CACCGGUGUACAGGAUAUGCAUCUACGUGGGCUGCAGAAGGGUACAUGAGGAUCACCCAUGUCAACGAAUCCUCAAAUUAGCGA | – | – | 1030 | 1130
19 | GGUUGGCGAGGAUAUACAUGAGGAUCACCCAUGUGGUCCUGCGGUGGUUUCGCCCUUUGUAGAAGGCGCGGGUC | – | – | 40.9 | 40.5

Row | Sequence | apparent Kd [1] [nM] | apparent Kd [2] [nM] | apparent Kd [3] [nM] | apparent Kd [4] [nM]
20 | CUUUUGUGAGGAUAUCAGUGGUAAUACAAUAGUAUUACUACUGAGAAGGCACAUGAGGAUCACCCAUGUUCCUC | – | – | 44.5 | 220
21 | CCGAAUGUCACAGGAUAUGGUCCGGGCUCACGACCAGAAGGGUGAUCUCACAUGAGGAUCACCCAUGUGUAGGCGUUAGGCUAC | 35.3 | 114 | – | –
22 | ACGAAGAAACAGAAGGGUAAAUUAGUUAAUUAUUAUUUGGUUAUGCACUACAGGAUAUGUAUAACAUGAGGAUCACCCAUGUAC | 87.2 | 53.5 | – | –
23 | GGAAGUCAAAGACUUCCUUAACGAACAUGAGGAUCACCCAUGUAGGAUAUGCUACUCAAAGAGUAGCAGAAGGACAUGUGUCUU | – | – | 32.1 | 168
24 | AGGUAACAUGAGGAUCACCCAUGUAAGGUGAACGUAGGAUAUCGAGGAGGUAGGGUAGGCCGAGAAGGACGAGGAG | 293 | 179 | – | –
25 | AGCAUGUGAGGAUAUGUGACCCUCGUCCGAAGGAUGAGGGAAUAGAAGGCACAUGAGGAUCACCCAUGUGAUGA | – | – | 54.1 | 156
26 | GGGCACGGAGGAUAUACAUGAGGAUCACCCAUGUGAUUAGGGCAGUACUUGCCGAUCCGUAGAAGGUUGGCCGA | – | – | 26.1 | 26.8
27 | UUGUUGUCAGGAUAUCGUUAAUUUAAUUGUUUGUAUUAGUUCGAGAAGGGACAUGAGGAUCACCCAUGUUUUUU | – | – | 25.6 | 51.5
28 | GCGUGAAAUGUAGGAUAUGACACAGGAAACUGGUCAGAAGGACAUGAGGAUCACCCAUGUAAAAUGUUCAAGAAUAACACAUGC | – | – | 30.3 | 87
29 | AUACCACGAGGAUAUCGUCUAUAAUACAUGAGGAUCACCCAUGUUAUAUAUGUAAUGUUUCGAGAAGGCGUGUUUU | – | – | 16.6 | 12.9
30 | CGUUCAGAGAACGAUACGAAUGGACAUGAGGAUCACCCAUGUAGAAGGACAGGAGAAUAACGACUGUAGGAUAUACAUUUAGUG | – | – | 41.3 | 76
31 | UGUGGUGGUCAGGAUAUAAAUUGCGCCUGACGCUUAGAAGGGACUACAUGAGGAUCACCCAUGUGAGAGCUUCA | – | – | 16.4 | 15.9
32 | AACAAUCACAUAGGAUAUAGAAUAUUAUAUUUUUACAUGAGGAUCACCCAUGUUUUAUUGGGAUUCUAGAAGGAUGAGUAAUAA | 162 | 90.8 | – | –
33 | GUCAGCUCGUGAGGAUAUACAUAAUCCUAAGAUCACAUGAGGAUCACCCAUGUAGAAGGCACGAGCUGAUAAGCACGAAAGUGC | – | – | 8.89 | 50.2
34 | AAAAAGCGAGGAUAUACAUAGCUAAGACAAAUAAGCAAAAAACAUGAGGAUCACCCAUGUAGAAGGCGCAAAAA | – | – | 19.2 | 15.4
35 | CCCGCCAUACAGAAGGGAAACAUGAGGAUCAGCCGCGACAUGAGGAUCACCCAUGUUUACCUAUUUCAGGAUAUGUACACUCCC | 470 | 225 | – | –
36 | UCGCUGCGAGGAUAUACGUUUGCGCGUUUUCGUUUGCGCGUACAUGAGGAUCACCCAUGUAGAAGGCGCGCGGC | – | – | 14.3 | 14.8
37 | UACGUACAGAAGAACUCCGGGUCCAGAAGGGACAUGAGGAUCACCCAUGUACCGUUGAUUGCUUGUCAGGAUAUGGACCCAGCC | – | – | 7.75 | 26.8
38 | AUUGUAAUGUCAGGAUAUAUUAUUUUUUACAUAGUAGAAGGGAUAAUUAUACUCAUGUACAUGAGGAUCACCCAUGUUAAAUAU | 58.8 | 24.8 | – | –

Row | Sequence | apparent Kd [1] [nM] | apparent Kd [2] [nM] | apparent Kd [3] [nM] | apparent Kd [4] [nM]
39 | ACAUACAUUCGAGGAUAUCGGUGAUUAAUAAUACGAGAAGGCGAUUUAAGAUAUAAAAUUUUAGACAUGAGGAUCACCCAUGUA | 27.9 | 23.9 | – | –
40 | GGACAUUUACAGAAGGGCAAGUUUUAUAGUGAAUAUUUAGUUCUGACUUGCAGGAUAUGUUGAACAUGAGGAUCACCCAUGUCC | 16.4 | 10.5 | – | –
41 | AUAAAGCGAGGAUAUACAUGAGGAUCACCCAUGUGGCAGCCAGGUAGGAGUGACGUCGGUAGAAGGCGCACCCU | – | – | 31.9 | 35.6
42 | CAGCCCUGAGGAUAUCCAUCCUUGUACAUGAGGAUCACCCAUGUUUUCCUCUGGGCUUUCGGAGAAGGCAGGUAUC | – | – | 74.4 | 68.5
43 | AAUAACAGAGGAUAUACUAUUUUAUGUGUUUGUUAUUUUGAACAUGAGGAUCACCCAUGUAGAAGGCUGAUUAA | – | – | 44.4 | 43.9
44 | AAGACAUGAGGAUCACCCAUGUAAAGACCGGUCGAUCAAUGUGAGGAUAUUCCAUAAUUGAUAGGGAAGAAGGCACUGGGUUGA | 177 | 130 | – | –
45 | UUAUUAAGUGUGAGGAUAUGCUGGUCCUUGGAUCAGCAGAAGGCACAUGAGGAUCACCCAUGUACAAUAUAUUA | – | – | 38.5 | 251
46 | CAGGUCUGAGGAUAUCCAUCCUCCUACAUGAGGAUCACCCAUGUUUCCCUCUGGGUUUUCGGAGAAGGCAGUUUUU | – | – | 749 | 525
47 | GCGUCAGUUUCACAUGUAAUACAUGAGGAUCACCCAUGUUACUAGGAUAUGUAUUAGAAUUAUCAACAGAAGGAGUAAUGACGC | – | – | 11.1 | 12.8
48 | CGUCCGUGGGUAGUGAUCGUACAUGAGGAUCACCCAUGUGAGAAGGAUAUGCAUGCACGCGGACAGCAGAAGGUCUCACAACAA | – | – | 133 | 429
49 | AAAAGACAUGAGGAUCACCCAUGUAAAGACGUGGGAGGAUAUGUAUGGAAACCAGACUGUACAGAAGGCCUUUGUC | 161 | 52.4 | – | –
50 | CAGACGUCAGGAUAUCUGAUGUCUAACUUCGGUUAGACAUCAGAGAAGGGACAUGAGGAUCACCCAUGUCUGAA | – | – | 25.4 | 23.6
51 | GCUCCUCGAGUUAGGAUAUGUCGGCUAUCUAAAUGAUAGAAGGGACAUGAGGAUCACCCAUGUCACGGGAUUGA | – | – | 56.7 | 58.7
52 | UGGGAUGGCUAGAAGGCUCCGUAUACUAAAGGGAGAGGAUAUGGCACAUGAGGAUCACCCAUGUGUACCUGUAGGUGAUCCACA | – | – | 276 | 70
53 | GGGUUGGGAGGAUAUCCAAUAUAUGACAUGAGGAUCACCCAUGUUUCCACUCGUACCUCCGGAGAAGGCCCAUCCC | – | – | 22.9 | 21.1
54 | AGUGUCAUCGAGAAGGCCUCAACAUGAGGAUCACCCAUGUUGCAAAAUGGGAGGAUAUCGAAAAAACAGCUACGUUUCGUAGCA | 22.6 | 5.17 | – | –
55 | UUGUACAUAGGAUAUAGUUGUUUGUACAUGAGGAUCACCCAUGUUAUGUAUGUUUUGUUUCUAGAAGGAUGUUGAU | – | – | 50.2 | 38.9
56 | AUUAUUUAGUGAGGAUAUACAGAUUAUGAGUUUGUAGAAGGCACUUUCCUCAGGACAUGAGGAUCACCCAUGUGUUAAUAAGAU | – | – | 89.7 | 316
